Test results: article PMC7610487 (Nature chemical biology, 2020)

Tested on: zebrafish embryos
Assay: Effects of the fluorogens on zebrafish embryogenesis
Format: in vivo
Outline: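 Wild-type AB zebrafish embryos were raised at 28°C and staged as hours postfertilization. Fluorogen exposure started at 50% epiboly, either as a 1 h pulse or continuously overnight to 24 hpf. At 48 hpf, embryos were examined by brightfield microscopy and scored into three classes: no defect, axis defects, or dead.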

[1] = 5 μM fluorogen during 1 hour at 50% epiboly
[2] = 5 μM fluorogen overnight from 50% epiboly to 24 hpf

Structure (SMILES)	effects on embryos scored at 48 hpf [1]	effects on embryos scored at 48 hpf [2]
Cc1cc(C=C2SC(=S)NC2=O)ccc1O [HMBR, 4-hydroxy-3-methylbenzylidene rhodanine]	No deleterious effects	No deleterious effects
COc1cc(C=C2SC(=S)NC2=O)cc(OC)c1O [HBR-3,5DOM, 4-hydroxy-3,5-dimethoxybenzylidene rhodanine]	No deleterious effects	No deleterious effects
